Data as given in ChEMBL document CHEMBL4373711, “Development of 3,5-Dinitrophenyl-Containing 1,2,4-Triazoles and Their Trifluoromethyl Analogues as Highly Efficient Antitubercular Agents Inhibiting Decaprenylphosphoryl-β-d-ribofuranose 2'-Oxidase” (J Med Chem, 2019).
In brackets after ≈: the same amount, converted by molar mass. Activity calls are given as the source filed them. No cut-off for these calls is given here.

How the values were obtained:
Escherichia coli = test: Antibacterial activity against Escherichia coli ATCC 25922 CCM 3954 at highest concentration measured after 24 to 48 hrs by alamar blue dye based broth microdilution assay; type: functional, organism-based
Pseudomonas aeruginosa = test: Antibacterial activity against Pseudomonas aeruginosa ATCC 27853 CCM 3955 at highest concentration measured after 24 to 48 hrs by alamar blue dye based broth microdilution assay; type: functional, organism-based
Serratia marcescens = test: Antibacterial activity against Serratia marcescens at highest concentration measured after 24 to 48 hrs by alamar blue dye based broth microdilution assay; type: functional, organism-based
Candida tropicalis = test: Antifungal activity against Candida tropicalis ATCC 750 CCM 8264 at highest concentration measured after 24 to 48 hrs by alamar blue dye based broth microdilution assay; type: functional, organism-based
Aspergillus fumigatus = test: Antifungal activity against Aspergillus fumigatus ATCC 204305 at highest concentration measured after 24 to 48 hrs by alamar blue dye based broth microdilution assay; type: functional, organism-based
[1] = system: Staphylococcus epidermidis; test: Antibacterial activity against Staphylococcus epidermidis at highest concentration measured after 24 to 48 hrs by alamar blue dye based broth microdilution assay; type: functional, organism-based
[2] = Cytotoxicity against human A431 cells assessed as cell viability at 30 uM after 48 hrs by CellTiter 96 aqueous one solution assay relative to control; type: cell-based, A-431; settings: read-out: Activity
Summary of the method: (§1)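 HepG2 (DMEM, 10% FBS, 1 mM pyruvate) or A431 (DMEM, 10% FBS) seeded 10,000 cells/well, 24 h at 37 °C, 5% CO2, then 30 µM compound for 48 h. MTS reagent 60 min, absorbance 490 nm, background subtracted; 0.1% DMSO vehicle = 100%, 10% SDS = 0% viability.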

Mycobacterium kansasii [3] = test: Antimycobacterial activity against Mycobacterium kansasii 6509/96 after 7 days; type: functional; settings: 6509/96, 168 h
Summary of the method: (§2)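 Microdilution in Šula's semisynthetic medium; compounds in DMSO at 32–0.03 µM. Inoculum from 1.0 McFarland suspension diluted 10-4. […] Isoniazid and rifampicin as reference drugs.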

Candida albicans = test: Antifungal activity against Candida albicans ATCC 24433 CCM 8320 at highest concentration measured after 24 to 48 hrs by alamar blue dye based broth microdilution assay; type: functional, organism-based
Mycobacterium avium [4] = test: Antimycobacterial activity against Mycobacterium avium CNCTC My 330/88 after 14 days; type: functional; settings: CNCTC My 330/88, 336 h
Summary of the method: (§3)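 M. avium was tested by microdilution in Šula's semisynthetic medium, with compounds dissolved in DMSO and serially diluted from 1000 down to 1. Inoculum was a 1.0 McFarland suspension diluted 10-5. Plates were incubated at 37 °C and read at 14 and 21 days. […] Isoniazid and rifampicin served as standards.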

Lichtheimia corymbifera = test: Antifungal activity against Lichtheimia corymbifera CCM 8077 at highest concentration measured after 24 to 48 hrs by alamar blue dye based broth microdilution assay; type: functional, organism-based
[5] = system: Mycobacterium tuberculosis; test: Antimycobacterial activity against Mycobacterium tuberculosis H37Rv CNCTC My 331/88 after 14 days; type: functional; settings: H37Rv CNCTC My 331/88, 336 h
Summary of the method: (§4)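 M. tuberculosis strains (H37Rv and clinical MDR/XDR isolates) tested by microdilution in Šula's semisynthetic medium. Compounds were dissolved in DMSO and tested at 32 to 0.03 µM in twofold steps. Inoculum was a 1.0 McFarland suspension diluted 10-3. Plates were incubated at 37 °C and read at 14 and 21 days.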

[6] = system: Mycobacterium tuberculosis; test: Antimycobacterial activity against Mycobacterium tuberculosis H37Rv CNCTC My 331/88 after 21 days; type: functional; settings: H37Rv CNCTC My 331/88, 504 h; summary of the method: as §4
Mycobacterium kansasii [7] = test: Antimycobacterial activity against Mycobacterium kansasii 6509/96 after 14 days; type: functional; settings: 6509/96, 336 h; summary of the method: as §2
Klebsiella pneumoniae = test: Antibacterial activity against Klebsiella pneumoniae at highest concentration measured after 24 to 48 hrs by alamar blue dye based broth microdilution assay; type: functional, organism-based
Staphylococcus aureus [8] = test: Antibacterial activity against methicillin-resistant Staphylococcus aureus subsp. aureus ATCC 43300 CCM 4750 at highest concentration measured after 24 to 48 hrs by alamar blue dye based broth microdilution assay; type: functional, organism-based
A-431 = test: Cytotoxicity against human A431 cells assessed as reduction in cell viability after 48 hrs by CellTiter 96 aqueous one solution assay; type: cell-based; settings: A-431, 48 h
Aspergillus flavus = test: Antifungal activity against Aspergillus flavus CCM 8363 at highest concentration measured after 24 to 48 hrs by alamar blue dye based broth microdilution assay; type: functional, organism-based
HepG2 = test: Cytotoxicity against human HepG2 cells assessed as reduction in cell viability after 48 hrs by CellTiter 96 aqueous one solution assay; type: cell-based; settings: HepG2, 48 h
[9] = Cytotoxicity against human HepG2 cells assessed as cell viability at 30 uM after 48 hrs by CellTiter 96 aqueous one solution assay relative to control; type: cell-based; settings: read-out: Activity; summary of the method: as §1
[10] = system: Trichophyton interdigitale; test: Antifungal activity against Trichophyton interdigitale ATCC 9533 CCM 8377 at highest concentration measured after 72 to 120 hrs by alamar blue dye based broth microdilution assay; type: functional
Mycobacterium kansasii [11] = test: Antimycobacterial activity against Mycobacterium kansasii CNCTC My 235/80 after 7 days; type: functional; settings: CNCTC My 235/80, 168 h; summary of the method: as §2
Mycobacterium kansasii [12] = test: Antimycobacterial activity against Mycobacterium kansasii 6509/96 after 21 days; type: functional; settings: 6509/96, 504 h; summary of the method: as §2
Mycobacterium avium [13] = test: Antimycobacterial activity against Mycobacterium avium CNCTC My 330/88 after 21 days; type: functional; settings: CNCTC My 330/88, 504 h; summary of the method: as §3
Candida parapsilosis = test: Antifungal activity against Candida parapsilosis ATCC 22019 CCM 8260 at highest concentration measured after 24 to 48 hrs by alamar blue dye based broth microdilution assay; type: functional, organism-based
Mycobacterium kansasii [14] = test: Antimycobacterial activity against Mycobacterium kansasii CNCTC My 235/80 after 21 days; type: functional; settings: CNCTC My 235/80, 504 h; summary of the method: as §2
Staphylococcus aureus [15] = test: Antibacterial activity against Staphylococcus aureus subsp. aureus ATCC 29213 CCM 4223 at highest concentration measured after 24 to 48 hrs by alamar blue dye based broth microdilution assay; type: functional, organism-based
Pichia kudriavzevii = test: Antifungal activity against Candida krusei ATCC 6258 CCM8271 at highest concentration measured after 24 to 48 hrs by alamar blue dye based broth microdilution assay; type: functional, organism-based
Mycobacterium kansasii [16] = test: Antimycobacterial activity against Mycobacterium kansasii CNCTC My 235/80 after 14 days; type: functional; settings: CNCTC My 235/80, 336 h; summary of the method: as §2
Enterococcus faecalis = test: Antibacterial activity against Enterococcus faecalis ATCC 29212 CCM 4224 at highest concentration measured after 24 to 48 hrs by alamar blue dye based broth microdilution assay; type: functional, organism-based

Compound	Activity (Escherichia coli)	Activity (Pseudomonas aeruginosa)	Activity (Serratia marcescens)	Activity (Candida tropicalis)	Activity (Aspergillus fumigatus)	Activity [1]	viability at 48 h, 30 µM [2] [%]	MIC99 (Mycobacterium kansasii [3]) [µM]	Activity (Candida albicans)	MIC99 (Mycobacterium avium [4]) [µM]	Activity (Lichtheimia corymbifera)	MIC99 [5] [µM]	MIC99 [6] [µM]	MIC99 (Mycobacterium kansasii [7]) [µM]	Activity (Klebsiella pneumoniae)	Activity (Staphylococcus aureus [8])	IC50 (A-431) [µM]	Activity (Aspergillus flavus)	IC50 (HepG2) [µM]	viability at 48 h, 30 µM [9] [%]	other results
O=[N+]([O-])c1cc(CSc2nnc(-c3ccc(Cl)cc3)n2Cc2ccccc2)cc(C(F)(F)F)c1	inactive	inactive	inactive	inactive	inactive	inactive	73	> 32	inactive	250 (≈ 126 µg/mL)	inactive	32 (≈ 16.2 µg/mL)	> 32	> 32	inactive	inactive	> 30	inactive	> 30	107	Activity [10]: inactive; MIC99 (Mycobacterium kansasii [11]): 32 µM (≈ 16.2 µg/mL); MIC99 (Mycobacterium kansasii [12]): > 32 µM; MIC99 (Mycobacterium avium [13]): 250 µM (≈ 126 µg/mL); Activity (Candida parapsilosis): inactive; MIC99 (Mycobacterium kansasii [14]): > 32 µM; Activity (Staphylococcus aureus [15]): inactive; Activity (Pichia kudriavzevii): inactive; MIC99 (Mycobacterium kansasii [16]): > 32 µM; Activity (Enterococcus faecalis): inactive
Cn1c(SCc2ccc(Br)cc2)nnc1-c1cc([N+](=O)[O-])cc([N+](=O)[O-])c1	inactive	inactive	inactive	inactive	inactive	inactive	137	0.25 (≈ 0.113 µg/mL)	inactive	8 (≈ 3.6 µg/mL)	inactive	0.25 (≈ 0.113 µg/mL)	0.5 (≈ 0.225 µg/mL)	0.5 (≈ 0.225 µg/mL)	inactive	inactive	> 30	inactive	> 30	152	Activity [10]: inactive; MIC99 (Mycobacterium kansasii [11]): 0.5 µM (≈ 0.225 µg/mL); MIC99 (Mycobacterium kansasii [12]): 1 µM (≈ 0.45 µg/mL); MIC99 (Mycobacterium avium [13]): 8 µM (≈ 3.6 µg/mL); Activity (Candida parapsilosis): inactive; MIC99 (Mycobacterium kansasii [14]): 1 µM (≈ 0.45 µg/mL); Activity (Staphylococcus aureus [15]): inactive; Activity (Pichia kudriavzevii): inactive; MIC99 (Mycobacterium kansasii [16]): 0.5 µM (≈ 0.225 µg/mL); Activity (Enterococcus faecalis): inactive
O=[N+]([O-])c1cc(-c2nnc(SCc3ccc(Cl)cc3)n2Cc2ccccc2)cc(C(F)(F)F)c1	inactive	inactive	inactive	inactive	inactive	inactive	121	0.5 (≈ 0.252 µg/mL)	inactive	250 (≈ 126 µg/mL)	inactive	0.5 (≈ 0.252 µg/mL)	0.5 (≈ 0.252 µg/mL)	0.5 (≈ 0.252 µg/mL)	inactive	inactive	> 30	inactive	> 30	68	Activity [10]: inactive; MIC99 (Mycobacterium kansasii [11]): 0.5 µM (≈ 0.252 µg/mL); MIC99 (Mycobacterium kansasii [12]): 0.5 µM (≈ 0.252 µg/mL); MIC99 (Mycobacterium avium [13]): 250 µM (≈ 126 µg/mL); Activity (Candida parapsilosis): inactive; MIC99 (Mycobacterium kansasii [14]): 0.5 µM (≈ 0.252 µg/mL); Activity (Staphylococcus aureus [15]): inactive; Activity (Pichia kudriavzevii): inactive; MIC99 (Mycobacterium kansasii [16]): 0.5 µM (≈ 0.252 µg/mL); Activity (Enterococcus faecalis): inactive
O=[N+]([O-])c1cc(CSc2nnc(-c3ccccc3)n2C2CCCCC2)cc([N+](=O)[O-])c1	inactive	inactive	inactive	inactive	inactive	inactive	131	1 (≈ 0.439 µg/mL)	inactive	250 (≈ 110 µg/mL)	inactive	1 (≈ 0.439 µg/mL)	2 (≈ 0.879 µg/mL)	2 (≈ 0.879 µg/mL)	inactive	inactive	> 30	inactive	> 30	87	Activity [10]: inactive; MIC99 (Mycobacterium kansasii [11]): 1 µM (≈ 0.439 µg/mL); MIC99 (Mycobacterium kansasii [12]): 4 µM (≈ 1.76 µg/mL); MIC99 (Mycobacterium avium [13]): 250 µM (≈ 110 µg/mL); Activity (Candida parapsilosis): inactive; MIC99 (Mycobacterium kansasii [14]): 4 µM (≈ 1.76 µg/mL); Activity (Staphylococcus aureus [15]): inactive; Activity (Pichia kudriavzevii): inactive; MIC99 (Mycobacterium kansasii [16]): 2 µM (≈ 0.879 µg/mL); Activity (Enterococcus faecalis): inactive
